How the values were obtained:
[1] = target: T1, Dual specificity mitogen-activated protein kinase kinase 7 (Homo sapiens) (UniProt O14733); test: Inhibition of MKK7beta at 0.1 uM; values are per cent of control
T1 sequence (whole entry): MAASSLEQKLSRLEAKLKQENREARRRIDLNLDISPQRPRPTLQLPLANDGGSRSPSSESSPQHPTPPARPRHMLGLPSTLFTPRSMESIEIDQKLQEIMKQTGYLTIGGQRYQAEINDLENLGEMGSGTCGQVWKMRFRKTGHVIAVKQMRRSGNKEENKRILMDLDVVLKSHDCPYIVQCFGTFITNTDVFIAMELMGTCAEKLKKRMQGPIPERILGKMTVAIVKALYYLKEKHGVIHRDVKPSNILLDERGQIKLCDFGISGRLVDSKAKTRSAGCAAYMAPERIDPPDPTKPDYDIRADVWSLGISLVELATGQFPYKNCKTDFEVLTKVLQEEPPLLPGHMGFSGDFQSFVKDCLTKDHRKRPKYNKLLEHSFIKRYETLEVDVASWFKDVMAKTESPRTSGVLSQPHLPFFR

[2] = target: Hepatocyte growth factor receptor (Homo sapiens) (UniProt P08581); test: Inhibition of Met at 1 uM
Summary of the method: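 Single-point screen within a 108-kinase selectivity panel. Each kinase was tested with inhibitor at 0.1 and 1.0 micromolar, and activity was recorded as percent inhibition.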

[3] = target: T2, Tyrosine-protein kinase JAK3 (Homo sapiens) (UniProt P52333); test: Inhibition of JAK3 at 0.1 uM; values are per cent of control
T2 sequence (whole entry): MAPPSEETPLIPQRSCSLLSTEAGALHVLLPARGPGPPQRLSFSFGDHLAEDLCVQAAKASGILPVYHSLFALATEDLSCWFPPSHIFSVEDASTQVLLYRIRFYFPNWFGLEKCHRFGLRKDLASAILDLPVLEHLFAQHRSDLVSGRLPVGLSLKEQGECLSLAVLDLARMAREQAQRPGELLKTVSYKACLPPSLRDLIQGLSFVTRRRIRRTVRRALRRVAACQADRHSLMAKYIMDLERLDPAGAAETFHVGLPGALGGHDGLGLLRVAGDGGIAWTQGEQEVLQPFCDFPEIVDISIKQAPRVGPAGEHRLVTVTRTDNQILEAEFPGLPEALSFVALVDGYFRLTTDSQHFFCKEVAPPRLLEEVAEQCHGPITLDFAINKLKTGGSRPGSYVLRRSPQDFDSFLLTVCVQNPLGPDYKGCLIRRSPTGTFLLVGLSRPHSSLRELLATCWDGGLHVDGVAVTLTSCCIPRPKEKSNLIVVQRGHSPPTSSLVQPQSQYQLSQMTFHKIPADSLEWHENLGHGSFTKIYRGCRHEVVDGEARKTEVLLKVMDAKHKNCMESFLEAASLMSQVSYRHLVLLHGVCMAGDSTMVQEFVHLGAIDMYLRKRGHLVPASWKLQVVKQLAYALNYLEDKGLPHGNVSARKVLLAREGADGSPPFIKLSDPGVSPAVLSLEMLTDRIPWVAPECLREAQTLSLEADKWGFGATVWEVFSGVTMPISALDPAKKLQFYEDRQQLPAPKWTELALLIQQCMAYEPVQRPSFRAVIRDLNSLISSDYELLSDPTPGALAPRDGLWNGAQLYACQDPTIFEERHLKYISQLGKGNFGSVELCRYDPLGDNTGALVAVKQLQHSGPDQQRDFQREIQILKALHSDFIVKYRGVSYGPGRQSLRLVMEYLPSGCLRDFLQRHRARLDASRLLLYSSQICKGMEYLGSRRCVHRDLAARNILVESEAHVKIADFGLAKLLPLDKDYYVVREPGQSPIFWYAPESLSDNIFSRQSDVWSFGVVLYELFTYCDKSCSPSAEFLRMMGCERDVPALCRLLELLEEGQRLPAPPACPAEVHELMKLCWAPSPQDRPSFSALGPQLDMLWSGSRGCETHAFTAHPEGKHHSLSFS

[4] = target: Tyrosine-protein kinase Fes/Fps (Homo sapiens) (UniProt P07332); test: Inhibition of Fes at 0.1 uM; values are per cent of control
[5] = target: Ribosomal protein S6 kinase beta-1 (Homo sapiens) (UniProt P23443); test: Inhibition of p70S6K at 0.1 uM; values are per cent of control
[6] = target: Receptor tyrosine-protein kinase erbB-4 (Homo sapiens) (UniProt Q15303); test: Inhibition of ErbB4 at 1 uM; values are per cent of control
[7] = target: T3, Ephrin type-B receptor 3 (Homo sapiens) (UniProt P54753); test: Inhibition of EphB3 at 1 uM; values are per cent of control
T3 sequence (whole entry): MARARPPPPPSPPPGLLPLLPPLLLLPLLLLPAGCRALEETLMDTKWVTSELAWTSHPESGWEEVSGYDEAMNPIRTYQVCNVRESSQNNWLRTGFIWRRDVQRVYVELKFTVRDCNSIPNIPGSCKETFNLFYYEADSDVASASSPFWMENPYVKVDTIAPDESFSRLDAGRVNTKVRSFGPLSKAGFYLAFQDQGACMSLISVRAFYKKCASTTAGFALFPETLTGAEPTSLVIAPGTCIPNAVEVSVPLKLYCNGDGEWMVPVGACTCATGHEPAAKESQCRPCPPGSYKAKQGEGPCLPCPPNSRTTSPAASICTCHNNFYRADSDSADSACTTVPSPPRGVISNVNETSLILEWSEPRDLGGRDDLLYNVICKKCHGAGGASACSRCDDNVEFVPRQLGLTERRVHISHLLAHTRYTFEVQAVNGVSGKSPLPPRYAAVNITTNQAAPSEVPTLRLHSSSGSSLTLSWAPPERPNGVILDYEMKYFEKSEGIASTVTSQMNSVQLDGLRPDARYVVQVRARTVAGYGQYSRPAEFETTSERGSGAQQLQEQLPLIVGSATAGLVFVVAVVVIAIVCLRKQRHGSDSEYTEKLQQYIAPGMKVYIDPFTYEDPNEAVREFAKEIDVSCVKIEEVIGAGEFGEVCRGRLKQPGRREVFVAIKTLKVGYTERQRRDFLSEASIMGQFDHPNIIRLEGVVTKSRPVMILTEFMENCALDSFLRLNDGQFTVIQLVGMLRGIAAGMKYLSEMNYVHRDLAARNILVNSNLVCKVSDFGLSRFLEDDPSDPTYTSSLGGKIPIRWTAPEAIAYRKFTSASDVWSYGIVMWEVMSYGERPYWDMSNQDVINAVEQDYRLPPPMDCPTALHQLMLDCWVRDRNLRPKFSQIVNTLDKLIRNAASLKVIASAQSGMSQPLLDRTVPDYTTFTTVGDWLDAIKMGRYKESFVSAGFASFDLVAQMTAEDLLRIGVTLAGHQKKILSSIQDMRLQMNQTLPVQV

Sequence of Tyrosine-protein kinase Fes/Fps (Homo sapiens) (P07332 whole entry): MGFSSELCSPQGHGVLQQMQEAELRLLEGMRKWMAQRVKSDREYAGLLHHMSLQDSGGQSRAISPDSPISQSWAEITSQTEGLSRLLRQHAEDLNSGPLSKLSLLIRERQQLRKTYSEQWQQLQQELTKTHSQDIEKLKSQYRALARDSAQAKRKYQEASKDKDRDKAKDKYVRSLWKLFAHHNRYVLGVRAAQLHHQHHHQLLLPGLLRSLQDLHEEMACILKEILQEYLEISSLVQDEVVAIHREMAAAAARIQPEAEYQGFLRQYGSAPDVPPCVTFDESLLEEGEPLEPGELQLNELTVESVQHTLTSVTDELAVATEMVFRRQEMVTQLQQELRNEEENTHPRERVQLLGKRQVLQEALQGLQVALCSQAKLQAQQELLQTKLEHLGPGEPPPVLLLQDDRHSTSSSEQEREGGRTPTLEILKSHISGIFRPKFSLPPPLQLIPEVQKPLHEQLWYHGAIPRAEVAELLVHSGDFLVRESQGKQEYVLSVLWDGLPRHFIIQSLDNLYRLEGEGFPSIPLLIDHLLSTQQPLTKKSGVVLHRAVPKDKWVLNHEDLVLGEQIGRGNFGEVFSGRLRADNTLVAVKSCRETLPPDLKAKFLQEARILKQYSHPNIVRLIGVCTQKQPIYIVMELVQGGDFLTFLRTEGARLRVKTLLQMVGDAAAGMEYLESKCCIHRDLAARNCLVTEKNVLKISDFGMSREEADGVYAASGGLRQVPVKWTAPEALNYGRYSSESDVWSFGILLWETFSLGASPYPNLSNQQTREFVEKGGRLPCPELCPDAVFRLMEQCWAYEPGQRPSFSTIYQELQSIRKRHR
Sequence of Ribosomal protein S6 kinase beta-1 (Homo sapiens) (P23443 whole entry, looked up): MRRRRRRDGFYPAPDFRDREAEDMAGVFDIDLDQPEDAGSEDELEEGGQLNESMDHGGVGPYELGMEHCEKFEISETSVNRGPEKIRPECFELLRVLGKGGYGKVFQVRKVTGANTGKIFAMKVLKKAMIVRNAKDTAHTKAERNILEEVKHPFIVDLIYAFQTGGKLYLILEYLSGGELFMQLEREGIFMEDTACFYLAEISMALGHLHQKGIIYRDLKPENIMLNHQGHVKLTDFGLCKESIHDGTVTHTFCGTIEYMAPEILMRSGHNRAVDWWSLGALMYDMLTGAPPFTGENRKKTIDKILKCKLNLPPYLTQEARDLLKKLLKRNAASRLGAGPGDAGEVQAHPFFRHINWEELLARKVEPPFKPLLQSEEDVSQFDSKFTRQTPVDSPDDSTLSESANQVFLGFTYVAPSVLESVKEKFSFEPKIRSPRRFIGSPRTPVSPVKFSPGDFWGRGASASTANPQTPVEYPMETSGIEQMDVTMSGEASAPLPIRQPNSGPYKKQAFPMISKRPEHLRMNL
Sequence of Hepatocyte growth factor receptor (Homo sapiens) (P08581 whole entry): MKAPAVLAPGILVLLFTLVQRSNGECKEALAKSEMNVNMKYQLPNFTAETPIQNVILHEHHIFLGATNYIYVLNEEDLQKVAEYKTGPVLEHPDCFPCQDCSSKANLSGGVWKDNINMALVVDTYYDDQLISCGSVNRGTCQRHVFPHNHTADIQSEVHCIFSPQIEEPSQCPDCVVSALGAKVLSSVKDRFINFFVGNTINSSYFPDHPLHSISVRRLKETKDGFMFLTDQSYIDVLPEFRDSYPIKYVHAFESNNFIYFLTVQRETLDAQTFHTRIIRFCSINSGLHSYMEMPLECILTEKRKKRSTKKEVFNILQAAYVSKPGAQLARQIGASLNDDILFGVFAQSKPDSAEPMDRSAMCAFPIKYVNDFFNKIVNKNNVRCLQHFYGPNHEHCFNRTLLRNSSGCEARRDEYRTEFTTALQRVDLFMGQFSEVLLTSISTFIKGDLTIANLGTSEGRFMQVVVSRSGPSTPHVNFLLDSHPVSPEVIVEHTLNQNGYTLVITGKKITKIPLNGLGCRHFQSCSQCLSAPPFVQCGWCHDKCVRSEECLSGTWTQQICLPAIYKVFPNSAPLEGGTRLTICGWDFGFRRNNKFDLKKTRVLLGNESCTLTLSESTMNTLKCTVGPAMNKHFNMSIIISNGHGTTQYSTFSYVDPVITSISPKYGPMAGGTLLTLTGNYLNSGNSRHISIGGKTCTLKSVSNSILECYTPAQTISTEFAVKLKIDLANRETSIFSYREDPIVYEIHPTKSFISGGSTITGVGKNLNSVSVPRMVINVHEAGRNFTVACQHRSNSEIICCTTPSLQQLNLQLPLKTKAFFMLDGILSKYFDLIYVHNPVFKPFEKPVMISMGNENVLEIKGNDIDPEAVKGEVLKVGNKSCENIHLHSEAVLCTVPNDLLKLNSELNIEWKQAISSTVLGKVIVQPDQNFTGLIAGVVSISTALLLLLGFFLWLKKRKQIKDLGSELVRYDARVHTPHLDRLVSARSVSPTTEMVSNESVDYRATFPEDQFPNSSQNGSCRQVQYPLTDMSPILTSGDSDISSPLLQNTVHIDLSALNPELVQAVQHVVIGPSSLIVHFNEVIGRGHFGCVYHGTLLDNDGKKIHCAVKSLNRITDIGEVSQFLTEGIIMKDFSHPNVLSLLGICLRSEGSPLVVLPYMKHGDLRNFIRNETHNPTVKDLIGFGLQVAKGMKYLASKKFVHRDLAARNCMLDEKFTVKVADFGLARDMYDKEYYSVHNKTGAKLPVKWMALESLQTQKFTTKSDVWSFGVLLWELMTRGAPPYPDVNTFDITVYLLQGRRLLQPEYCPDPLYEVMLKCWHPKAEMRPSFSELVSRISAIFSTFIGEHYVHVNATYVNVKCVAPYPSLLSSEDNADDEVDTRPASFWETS
Sequence of Receptor tyrosine-protein kinase erbB-4 (Homo sapiens) (Q15303 whole entry): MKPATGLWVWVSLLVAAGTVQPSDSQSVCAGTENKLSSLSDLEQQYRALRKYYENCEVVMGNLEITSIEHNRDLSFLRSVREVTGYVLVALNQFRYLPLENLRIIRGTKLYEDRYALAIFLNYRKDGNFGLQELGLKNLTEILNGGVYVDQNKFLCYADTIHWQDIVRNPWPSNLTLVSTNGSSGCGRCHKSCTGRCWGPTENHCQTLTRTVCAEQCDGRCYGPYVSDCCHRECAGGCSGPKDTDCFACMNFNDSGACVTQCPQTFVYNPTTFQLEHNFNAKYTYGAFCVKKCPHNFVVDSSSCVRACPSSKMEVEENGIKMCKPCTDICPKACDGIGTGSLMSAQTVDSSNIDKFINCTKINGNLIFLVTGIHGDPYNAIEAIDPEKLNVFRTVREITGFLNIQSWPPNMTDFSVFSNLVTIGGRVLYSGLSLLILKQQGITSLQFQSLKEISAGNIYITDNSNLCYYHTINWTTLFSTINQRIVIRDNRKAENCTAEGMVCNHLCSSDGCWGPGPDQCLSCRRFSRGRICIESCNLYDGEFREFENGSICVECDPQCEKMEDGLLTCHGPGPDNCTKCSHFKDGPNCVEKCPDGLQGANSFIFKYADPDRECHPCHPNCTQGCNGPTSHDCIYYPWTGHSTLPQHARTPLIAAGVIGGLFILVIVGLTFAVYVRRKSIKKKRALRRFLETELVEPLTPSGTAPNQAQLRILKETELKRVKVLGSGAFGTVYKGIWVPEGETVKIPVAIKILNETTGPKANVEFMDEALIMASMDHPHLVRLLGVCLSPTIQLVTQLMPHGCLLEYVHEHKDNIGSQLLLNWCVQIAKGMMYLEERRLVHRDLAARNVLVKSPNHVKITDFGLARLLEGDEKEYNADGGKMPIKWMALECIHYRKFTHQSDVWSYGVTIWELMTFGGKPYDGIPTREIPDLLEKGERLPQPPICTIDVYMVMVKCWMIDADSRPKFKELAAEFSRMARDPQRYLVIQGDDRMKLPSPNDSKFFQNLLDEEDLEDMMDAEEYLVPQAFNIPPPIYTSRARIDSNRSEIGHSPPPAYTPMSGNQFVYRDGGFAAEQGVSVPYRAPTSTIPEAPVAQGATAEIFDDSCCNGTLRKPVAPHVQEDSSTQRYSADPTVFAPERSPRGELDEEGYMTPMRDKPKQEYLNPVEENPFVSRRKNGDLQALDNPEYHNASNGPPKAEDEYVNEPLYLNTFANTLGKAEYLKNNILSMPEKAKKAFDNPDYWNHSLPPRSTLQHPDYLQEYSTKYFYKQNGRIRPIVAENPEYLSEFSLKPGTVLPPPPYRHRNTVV

Compound | residual activity [1] [%] | inhibition [2] [%] | residual activity [3] [%] | residual activity [4] [%] | residual activity [5] [%] | residual activity [6] [%] | residual activity [7] [%]
Cc1ccc2cc(-c3n[nH]c4ccc(NC5CCNC5)cc34)[nH]c2c1 (centres undefined) | 98 | 6 | 25 | 3 | 33 | 81 | 105
Cc1ccc2cc(-c3n[nH]c4ccc(NC5CCN(Cc6ccccc6)CC5)cc34)[nH]c2c1 | 103 | 28 | 52 | 28 | 59 | 10 | 119
